Laboratory results taken from ChEMBL document CHEMBL3822360, “Synthesis of new thiazolo-celecoxib analogues as dual cyclooxygenase-2/15-lipoxygenase inhibitors: Determination of regio-specific different pyrazole cyclization by 2D NMR” (Eur J Med Chem, 2016).

Legend:
Rattus norvegicus [1] = assay: Ulcerogenicity in Wistar albino rat assessed as damage in gastric mucosa at 50 mg/kg, po qd for 3 days measured 1 hr post last dose; format: toxicity, organism-based; settings: in vivo
Procedure, shortened: (§1)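 Rats were fasted 18 h, then dosed orally once daily for 3 consecutive days. Compounds were given in DMSO; controls received 10% aqueous DMSO (v/v). Ulcer index is the sum of % ulcer incidence/10, mean number of ulcers per stomach and mean ulcer severity. Values are mean ± SEM.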

[2] = Inhibition of soybean 15-LOX using arachidonic acid as substrate by enzyme immunoassay; parameters: species or system Glycine max
Procedure, shortened: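 Soybean 15-LOX inhibition was measured with an EIA kit following the manufacturer's instructions, in 0.1 M Tris-HCl buffer, pH 7.4. Compounds were dissolved in minimal DMSO and diluted to final concentrations of 0.001–10 μM, including 1, 5 and 10 μM. IC50 (μM) is the mean of two determinations.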

Rattus norvegicus [3] = assay: Anti-inflammatory activity in Wistar albino rat assessed as inhibition of carrageenan-induced paw edema at 50 mg/kg, po measured after 2 hrs relative to control; format: functional
Procedure, shortened: (§2)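 Adult male Wistar albino rats (100–150 g) were housed under a 12 h light cycle at 27 ± 2 °C with food and water. Paw edema was induced with carrageenan after oral dosing. […] Values are mean ± SEM, n = 5.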

Rattus norvegicus [4] = assay: Anti-inflammatory activity in Wistar albino rat assessed as inhibition of carrageenan-induced paw edema at 50 mg/kg, po measured after 4 hrs relative to control; format: functional; procedure, shortened: as §2
[5] = target: T1, Prostaglandin G/H synthase 1 (Ovis aries, UniProt P05979); assay: Inhibition of ovine COX-1 assessed as reduction in PGF2-alpha formation using arachidonic acid as substrate by enzyme immunoassay
T1 sequence (P05979 whole entry): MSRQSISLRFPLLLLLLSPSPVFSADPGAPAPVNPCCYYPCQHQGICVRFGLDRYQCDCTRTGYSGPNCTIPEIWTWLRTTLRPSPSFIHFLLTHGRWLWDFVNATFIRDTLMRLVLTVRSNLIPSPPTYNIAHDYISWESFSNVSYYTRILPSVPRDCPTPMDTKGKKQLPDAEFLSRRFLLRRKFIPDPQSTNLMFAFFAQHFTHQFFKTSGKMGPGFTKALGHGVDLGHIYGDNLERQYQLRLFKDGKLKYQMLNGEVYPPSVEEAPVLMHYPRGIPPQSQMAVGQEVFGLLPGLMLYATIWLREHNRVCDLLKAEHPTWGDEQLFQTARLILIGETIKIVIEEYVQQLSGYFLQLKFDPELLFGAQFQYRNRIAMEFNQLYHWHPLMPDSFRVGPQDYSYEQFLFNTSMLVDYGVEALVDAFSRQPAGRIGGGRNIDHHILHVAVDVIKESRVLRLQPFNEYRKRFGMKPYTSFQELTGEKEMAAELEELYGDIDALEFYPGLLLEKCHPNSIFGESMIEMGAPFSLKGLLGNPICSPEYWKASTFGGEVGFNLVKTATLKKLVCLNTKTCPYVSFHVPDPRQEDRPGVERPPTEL

Rattus norvegicus [6] = assay: Anti-inflammatory activity in Wistar albino rat assessed as inhibition of carrageenan-induced paw edema 15 mg/kg, po measured after 4 hrs relative to control; format: functional; procedure, shortened: as §2
Rattus norvegicus [7] = assay: Anti-inflammatory activity against Wistar albino rat model of carrageenan-induced paw edema assessed as reduction in paw thickness at 15 mg/kg, po measured after 2 hrs relative to control; format: functional; procedure, shortened: as §2
Rattus norvegicus [8] = assay: Ulcerogenicity in Wistar albino rat assessed as damage in gastric mucosa at 30.9 umol/kg, po qd for 3 days measured 1 hr post last dose; format: toxicity, organism-based; settings: in vivo; procedure, shortened: as §1

Compound | UI (Rattus norvegicus [1]) | IC50 [2] [µM] | inhibition in vivo at 50 mg/kg (Rattus norvegicus [3]) [%] | inhibition in vivo at 50 mg/kg (Rattus norvegicus [4]) [%] | IC50 [5] [µM] | inhibition (INH) (Rattus norvegicus [6]) [%] | inhibition in vivo at 15 mg/kg (Rattus norvegicus [7]) [%] | UI (Rattus norvegicus [8])
COc1ccc([C@@H]2CC(c3sc(-c4ccccc4)nc3C)=NN2c2ccc(S(N)(=O)=O)cc2)cc1 | 3.79 | 5.9 | 37.1 | 42.2 | 6.8 |  |  | 
COc1ccc(/C=C/C(=O)c2sc(-c3ccccc3)nc2C)cc1 | 4.08 | 7.4 | 43.8 | 46.9 | 8.6 |  |  | 
Cc1nc(-c2ccccc2)sc1-c1ccnn1-c1ccc(S(N)(=O)=O)cc1 | 2.48 | 8.68 | 54.8 | 54.7 | 9.8 |  |  | 
COc1ccc([C@@H]2CC(c3sc(-c4ccccc4)nc3C)=NN2c2ccc(S(C)(=O)=O)cc2)cc1 | 3.83 | 4.71 | 27.5 | 28.1 | 5.8 |  |  | 
Cc1nc(-c2ccccc2)sc1-c1ccnn1-c1ccc(S(=O)(=O)/N=C/N(C)C)cc1 | 2.93 | 7.68 | 53.2 | 51.6 | 8.7 |  |  | 
Cc1nc(-c2ccccc2)sc1-c1cc(C(F)(F)F)nn1-c1ccc(S(N)(=O)=O)cc1 | 2.67 | 5.41 | 53.2 | 57.8 | 6.3 |  |  | 
C/C(=N\Nc1ccc(S(N)(=O)=O)cc1)c1sc(-c2ccccc2)nc1C | 2.65 | 8.6 | 33.9 | 37.1 | 9.8 |  |  | 
Cc1nc(-c2ccccc2)sc1-c1ccnn1-c1ccc(S(C)(=O)=O)cc1 | 4.35 | 7.49 | 46.8 | 48.4 | 10.3 |  |  | 
Cc1ccc(Cl)c(Nc2ccccc2C(=O)O)c1Cl [MECLOFENAMATE SODIUM] |  | 5.64 |  |  |  |  |  | 
Cc1ccc(-c2cc(C(F)(F)F)nn2-c2ccc(S(N)(=O)=O)cc2)cc1 [CELECOXIB] |  |  |  |  |  | 65.63 | 59.7 | 2.9
Cc1nc(-c2ccccc2)sc1-c1cc(C(F)(F)F)nn1-c1ccc(S(C)(=O)=O)cc1 | 2.78 | 3.98 | 53.2 | 51.6 | 4.8 |  |  | 
C/C(=N\Nc1ccc(S(C)(=O)=O)cc1)c1sc(-c2ccccc2)nc1C | 3.87 | 6.35 | 27.4 | 28.1 | 5.4 |  |  | 
